For orientation: pKi means the negative decadic logarithm of the Ki, by convention in mol/L. A high value points to a low Ki.

pKi: −log10 of the molar value.

Our source for the Ki values is ChEMBL document CHEMBL1131008, “Substituted halogenated arylsulfonamides: a new class of sigma receptor binding tumor imaging agents” (J Med Chem, 1998).

The assay concerns the target Sigma 2 receptor. Nature of the assay: Inhibition of [3H]-DTG binding to sigma-2 receptor of rat liver membranes with 1 uM dextrallorphan. In kind it is cell membranes, Membrane. The essentials:
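Rat liver membranes (150-200 µg protein) incubated with 5 nM [3H]DTG plus 1 µM dextrallorphan to mask sigma-1 sites, in 50 mM Tris-HCl pH 8.0, 120 min at 25 °C. […] Filtration assay. IC50 from curve fitting, converted to Ki via Cheng-Prusoff. Two or three experiments, each in duplicate.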
Regarding `CN(CCN1CCCCCC1)S(=O)(=O)c1ccc(Br)cc1`, the pKi is 7.35.

The compound `O=S(=O)(NCCN1CCCCCC1)c1ccc(I)cc1` showed a pKi of 6.72.

`O=S(=O)(NCCN1CCCCCC1)c1ccc(Br)cc1` gave a negative-log Ki (pKi) of 6.70.

`O=S(=O)(NCCN1CCCC1)c1ccc(I)cc1` showed a negative logarithm of the Ki (pKi) of 6.00.

In turn, `O=S(=O)(NCCN1CCCCC1)c1ccc(Br)cc1` gave a pKi of 6.34.

Compound `O=S(=O)(NCCN1CCCC1)c1ccc(Br)cc1` gave a pKi of 5.83.

Consider `CCN(CC)CCNS(=O)(=O)c1ccc(Br)cc1`, for which the negative logarithm of the Ki (pKi) was 5.55.

Consider `CCN(CC)CCNS(=O)(=O)c1ccc(I)cc1`, for which the pKi is 5.62.

`CN(CCN1CCCCCC1)S(=O)(=O)c1ccc(I)cc1` showed a pKi of 7.63. Against the preceding compound, the pKi is 2.01 log units higher.

`O=S(=O)(NCCN1CCCCC1)c1ccc(I)cc1` gave a pKi of 6.69. This pKi is 0.94 log units lower than that of the compound before.

`COc1ccc(S(=O)(=O)NCCN2CCCCC2)cc1I`: the pKi is 6.35.

Turning to `COc1ccc(S(=O)(=O)N(C)CCN2CCCCCC2)cc1I`, the pKi is 6.47.
